{
  "source": "ChEMBL document CHEMBL4513216",
  "about": "“Probing the Open Global Health Chemical Diversity Library for Multistage-Active Starting Points for Next-Generation Antimalarials” (ACS Infect Dis, 2020)",
  "data": [
    {"assay": "Toxicity liver stage against HepG2, at 10uM", "assay_type": "cell-based", "design": "test concentration 10 uM, cell line HepG2-A16-CD81EGFP", "details": "human, HepG2-A16-CD81EGFP cells; read-out: INHIBITION", "outline": "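Uninfected HepG2-A16-CD81EGFP cells, 3 × 10^3 per well, 1536-well, plated on prespotted compound at 10 μM final, parasite-free screening media added to match infected plates; puromycin 10 μM positive, DMSO 0.5% negative; run in parallel with 48 h PbLuc assay at 37 °C, 5% CO2; viability by CellTiter-Glo luminescence, normalized to controls.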", "units": {"cytotoxicity at 10 µM": "%"}, "values": [
      {"smiles": "CN(C)CC1CN(c2ncnc3[nH]ccc23)CCO1", "note": "(stereo unspecified)", "cytotoxicity at 10 µM": 0.89},
      {"smiles": "CNC(=O)Cc1coc(-c2ccc(F)cc2)n1", "cytotoxicity at 10 µM": -4.15},
      {"smiles": "COCc1ccc(C(=O)N2CCC(c3nccn3CC3CC3)CC2)o1", "cytotoxicity at 10 µM": -2.81},
      {"smiles": "CS(=O)(=O)N1CCC(Cc2cnc(Br)cn2)C1", "note": "(stereo unspecified)", "cytotoxicity at 10 µM": 14.5},
      {"smiles": "CC(C(=O)N1CCc2sccc2C1)N1CCC(N2CCCC2)CC1", "note": "(stereo unspecified)", "cytotoxicity at 10 µM": 10.9},
      {"smiles": "COCCN1CCCC(c2ncc(C(=O)N3CCOCC3)c(C)n2)C1", "note": "(stereo unspecified)", "cytotoxicity at 10 µM": 0.893},
      {"smiles": "CC(C)C(NC(=O)NCC1(CO)CC1)c1nnc2n1CCC2", "note": "(stereo unspecified)", "cytotoxicity at 10 µM": -6.11},
      {"smiles": "COc1ccc2cc(C(=O)NCCNc3ccc(C)nn3)[nH]c2c1", "cytotoxicity at 10 µM": -3.09},
      {"smiles": "CC(C)N1CCCC1c1cc(C(F)(F)F)[nH]n1", "note": "(stereo unspecified)", "cytotoxicity at 10 µM": 0.171},
      {"smiles": "COCCN1CCCC(Cc2cnc(-c3c(C)nn(C)c3C)cn2)C1", "note": "(stereo unspecified)", "cytotoxicity at 10 µM": -2.56},
      {"smiles": "COC(=O)c1ccc(C(=O)N2CCc3c(ncn3C3CC3)C2)cc1", "cytotoxicity at 10 µM": -3.34},
      {"smiles": "COC(=O)CCCn1ccnc1C(C)c1ccccc1", "note": "(stereo unspecified)", "cytotoxicity at 10 µM": -6.73},
      {"smiles": "CCn1ncc2c1CCCC2NCc1ccc(C)s1", "note": "(stereo unspecified)", "cytotoxicity at 10 µM": -6.73},
      {"smiles": "CC(=O)Nc1nc(C(=O)NC(C)c2ccc(F)c(F)c2)cs1", "note": "(stereo unspecified)", "cytotoxicity at 10 µM": -5.39},
      {"smiles": "Cc1nc2ccccc2nc1CN(C)C1CCCN(c2cccnn2)C1", "note": "(stereo unspecified)", "cytotoxicity at 10 µM": -9.71},
      {"smiles": "CCc1cnc(NC(=O)NC2CCN(C)CC2)s1", "cytotoxicity at 10 µM": -5.66},
      {"smiles": "Cc1ccc(CN2CC3(CCN(C(=O)c4cscn4)C3)C2)s1", "cytotoxicity at 10 µM": -10.3},
      {"smiles": "O=S1(=O)NC(c2ccnc(N3CCOCC3)n2)=Nc2ccccc21", "cytotoxicity at 10 µM": 10.8},
      {"smiles": "COCCN1C[C@H]2CC[C@@]3(N=C(C)N(CC4CC4)C3=O)[C@H]2C1", "cytotoxicity at 10 µM": -7.5},
      {"smiles": "O=C(COC1CCCCC1)N1CCCC(n2ccnc2)C1", "note": "(stereo unspecified)", "cytotoxicity at 10 µM": -19.7},
      {"smiles": "c1cncc(CN2CC[C@H]3O[C@@H](COCC4CCOCC4)CC[C@H]32)c1", "cytotoxicity at 10 µM": -73.5},
      {"smiles": "CCC1(CO)CCCN(C(=O)c2cc(COc3cccc(F)c3)[nH]n2)C1", "note": "(stereo unspecified)", "cytotoxicity at 10 µM": 5.31},
      {"smiles": "COCCn1ccc(=O)c(OCC(=O)Nc2ccc(OC)cc2)c1C", "cytotoxicity at 10 µM": 0.955},
      {"smiles": "O=C(c1cccnc1)N1CCN2C[C@H](OCc3ccccc3)C[C@H]2C1", "cytotoxicity at 10 µM": -75.2},
      {"smiles": "Cc1ccc(CNC(=O)NC2CCN(CC(F)F)CC2)cc1", "cytotoxicity at 10 µM": -6.25},
      {"smiles": "CCc1nc(C2CCCN2CC(=O)N2CCc3ccccc32)no1", "note": "(stereo unspecified)", "cytotoxicity at 10 µM": -11.2},
      {"smiles": "COCC(=O)NC1CC2(CCN(CCN(C)C)CC2)c2ccccc21", "note": "(stereo unspecified)", "cytotoxicity at 10 µM": -113},
      {"smiles": "Cc1noc(C)c1C(=O)N1CCCN(Cc2nccn2C(C)C)CC1", "cytotoxicity at 10 µM": -3.92},
      {"smiles": "CCc1ccc(-n2nnc(C(=O)O)c2-c2ccccn2)cc1", "cytotoxicity at 10 µM": -1.92},
      {"smiles": "O=C(c1ccc(CN2CCCCC2)cc1)N1Cc2cnn(CCO)c2C1", "cytotoxicity at 10 µM": 12.6},
      {"smiles": "CCC(C)NC(=O)c1cc(S(N)(=O)=O)c(Br)s1", "note": "(stereo unspecified)", "cytotoxicity at 10 µM": -4.38},
      {"smiles": "O=C(O)c1ccccc1-n1cnc(CN2CCc3ccccc3C2)c1", "cytotoxicity at 10 µM": 13.6},
      {"smiles": "O=C1CCCN1CCN1CC=C(c2cnn(C3CCS(=O)(=O)C3)c2)CC1", "note": "(stereo unspecified)", "cytotoxicity at 10 µM": -0.36},
      {"smiles": "Cc1cn2c(=O)c(-c3ccnc(N[C@@H]4CCOC4)n3)cnc2s1", "cytotoxicity at 10 µM": -9.19},
      {"smiles": "Cc1cccc(CN2C(=O)CC[C@@H]3[C@H]2CCN3C(=O)c2ccsc2)n1", "cytotoxicity at 10 µM": -85.7},
      {"smiles": "Cc1cc(C)n(CCCN(C)c2cc(N(C)C)ncn2)n1", "cytotoxicity at 10 µM": 3.85},
      {"smiles": "Cc1ccc(CNC(=O)c2cc(CN3CCC(O)CC3)on2)s1", "cytotoxicity at 10 µM": -48.5},
      {"smiles": "O=C(Nc1nnn[nH]1)c1ccc(I)c(F)c1", "cytotoxicity at 10 µM": -2.56},
      {"smiles": "O=S(=O)(c1ccc(F)cc1)n1cc(Cl)cn1", "cytotoxicity at 10 µM": 0.0667},
      {"smiles": "CC(C)n1ccnc1C1CCCN(c2ccccn2)C1", "note": "(stereo unspecified)", "cytotoxicity at 10 µM": 1.28},
      {"smiles": "Cc1nnc(CN(Cc2cccc3c2OCO3)CC2CCCO2)n1C", "note": "(stereo unspecified)", "cytotoxicity at 10 µM": 3.93},
      {"smiles": "CC(NC(=O)NCCS(C)(=O)=O)c1ccc2c(c1)CCC(=O)N2", "note": "(stereo unspecified)", "cytotoxicity at 10 µM": 1.39},
      {"smiles": "COc1ccc(-c2nnc([C@H]3CCN(C4CCC4)C3)o2)cc1", "cytotoxicity at 10 µM": -8.1},
      {"smiles": "CC[C@@H]1N(C)CCC[C@]12CCC(=O)N2Cc1ccncc1", "cytotoxicity at 10 µM": 3.67},
      {"smiles": "Nc1cc(-c2nccnc2N2CCCC2)c2cc[nH]c2n1", "cytotoxicity at 10 µM": 13.6},
      {"smiles": "O=C(c1ccc[nH]1)N1CCc2c(COCC3CC3)cncc2C1", "cytotoxicity at 10 µM": 5.71},
      {"smiles": "O=C(c1cccc2cccnc12)N1CCCC(n2ccnc2)C1", "note": "(stereo unspecified)", "cytotoxicity at 10 µM": -5.75},
      {"smiles": "CCOCCn1c(=O)[nH]c2cc(C(=O)N(C)Cc3nc(C)c[nH]3)ccc21", "cytotoxicity at 10 µM": 6.09},
      {"smiles": "Cc1cccc(Oc2ccccc2CNC(=O)C2CCNC(=O)C2)c1", "note": "(stereo unspecified)", "cytotoxicity at 10 µM": 3.6},
      {"smiles": "CN1CCC2(CC1)C(=O)N(C)c1ccc(F)cc12", "cytotoxicity at 10 µM": -115},
      {"smiles": "Cc1ccc(C(=O)N2CCc3ncnc(C)c3CC2)cc1F", "cytotoxicity at 10 µM": 11.5},
      {"smiles": "c1csc(CCNc2nc(-c3ccncc3)nc3c2CCNCC3)c1", "cytotoxicity at 10 µM": -165},
      {"smiles": "COC1CCN(C(=O)c2cc(-c3ccc(Cl)cc3)on2)CC1", "cytotoxicity at 10 µM": -0.885},
      {"smiles": "CCCOCC1CCN(C(=O)c2cnc(-c3csc(C)n3)nc2O)C1", "note": "(stereo unspecified)", "cytotoxicity at 10 µM": 5.25},
      {"smiles": "Cc1cnn(CCNCc2ccccc2OCc2cccnc2)c1", "cytotoxicity at 10 µM": 3.8},
      {"smiles": "O=S1(=O)COCCN1Cc1ccc(Cl)c(Cl)c1", "cytotoxicity at 10 µM": 8.44},
      {"smiles": "CC(C)NC(=O)C(NC(=O)N1CCN(c2ccc(Cl)cc2)CC1)C(C)C", "note": "(stereo unspecified)", "cytotoxicity at 10 µM": 5.69},
      {"smiles": "O=C(c1cccnc1)N1C[C@@H]2OCC(=O)N(Cc3cccnc3)[C@@H]2C1", "cytotoxicity at 10 µM": 2.08},
      {"smiles": "CC(Cn1cccn1)NC(=O)N(C)Cc1ccc(C(N)=O)cc1", "note": "(stereo unspecified)", "cytotoxicity at 10 µM": 3.37},
      {"smiles": "COC(=O)Nc1cccc(C(=O)N(C)Cc2cccc(O)c2)c1", "cytotoxicity at 10 µM": -5.88},
      {"smiles": "COC(=O)CC(NC(=O)c1cccc(N2CCCC2=O)c1)c1cccs1", "note": "(stereo unspecified)", "cytotoxicity at 10 µM": -51.4},
      {"smiles": "O=S(=O)(Cc1ccccc1)NCC1CCN(c2cnccn2)CC1", "cytotoxicity at 10 µM": 14.4},
      {"smiles": "COc1cc(C(=O)NS(=O)(=O)c2cccc(C#N)c2)cc(Cl)c1OC", "cytotoxicity at 10 µM": -3.93},
      {"smiles": "O=C(c1cc(-c2cccs2)cs1)N1CCSCC1", "cytotoxicity at 10 µM": 10.4},
      {"smiles": "C[C@@H]1CN(C2CCN(Cc3nn(C)c4cccc(Cl)c34)CC2)C[C@H](C)O1", "cytotoxicity at 10 µM": -6.48},
      {"smiles": "COCC(=O)N1CCN(Cc2coc(-c3cccc(F)c3)n2)CC1", "cytotoxicity at 10 µM": -7.16},
      {"smiles": "O=C1CC(c2ccncc2)C2(CCN(C(=O)c3ccc[nH]3)CC2)N1", "note": "(stereo unspecified)", "cytotoxicity at 10 µM": 3.78},
      {"smiles": "O=C(c1ccncc1)N1CCCn2nnc(Cn3cccn3)c2C1", "cytotoxicity at 10 µM": 6.01},
      {"smiles": "CSCC(C)(O)CNC(=O)Nc1ccc(C)cc1Br", "note": "(stereo unspecified)", "cytotoxicity at 10 µM": -9.83},
      {"smiles": "Cn1cc(-c2ncc(C(=O)NCCCn3ccccc3=O)s2)cn1", "cytotoxicity at 10 µM": 4.13},
      {"smiles": "O=C(NCCc1ccccc1F)NCC(O)c1cccc(F)c1", "note": "(stereo unspecified)", "cytotoxicity at 10 µM": -6.23},
      {"smiles": "CN1CCN(c2ccccc2CNC(=O)Cc2ccccc2F)CC1", "cytotoxicity at 10 µM": -1.1},
      {"smiles": "CC(C)c1cccc(-n2cc(O)c(C(=O)O)n2)c1", "cytotoxicity at 10 µM": -4.49},
      {"smiles": "CSCCc1n[nH]c2c1CN(S(=O)(=O)c1cn(C)c(C)n1)CC2", "cytotoxicity at 10 µM": 8.58},
      {"smiles": "NC(=O)CN1CCC(C(=O)NCc2ccc3nonc3c2)CC1", "cytotoxicity at 10 µM": -0.969},
      {"smiles": "Cc1cccnc1CN1CCN(Cc2ccc(-c3cc[nH]n3)o2)CC1", "cytotoxicity at 10 µM": -3.57},
      {"smiles": "CC(=O)NCc1cc2n(n1)CCN(Cc1cccc(Cl)c1Cl)C2", "cytotoxicity at 10 µM": -12.8},
      {"smiles": "CCS(=O)(=O)N1CCN(C(=O)NC(C)C)CC2(CNC(=O)C2)C1", "note": "(stereo unspecified)", "cytotoxicity at 10 µM": -0.82},
      {"smiles": "CCCc1nc(N2CCCC3(CCNC3)C2)c2cnn(C)c2n1", "note": "(stereo unspecified)", "cytotoxicity at 10 µM": -47.8},
      {"smiles": "CO[C@H]1CN(C(=O)c2ccc[nH]2)[C@@H]2COC[C@H]12", "cytotoxicity at 10 µM": -6.04},
      {"smiles": "Nc1nc2c(c(NC(Cn3cccn3)c3ccccc3)n1)CCNCC2", "note": "(stereo unspecified)", "cytotoxicity at 10 µM": -12.3}
    ]}
  ]
}
